The results in this text go back to ChEMBL document CHEMBL6092133, “Enhancing the therapeutic window for Spectinamide anti-tuberculosis Agents: Synthesis, Evaluation, and activation of phosphate prodrug 3408” (Bioorg Med Chem Lett, 2024).

The structures appear in SMILES notation. Activity calls are given as the source filed them. The calls are words filed in the database; no cut-off is given here. Where only a bound is given, the exact number is not on record here.

Data set [1] has as its target Bacterial 70S ribosome. Kind of data set: Inhibition of ribosome-mediated protein synthesis in Mycobacterium smegmatis. Type of data set: subcellular, Mycolicibacterium smegmatis.
The nature of data set [2]: Toxicity in Sprague-Dawley rat assessed as maximum tolerated dose administered as iv bolus injection for 5 sec. The data set is classed as organism-based. As to conditions: in vivo. The method, boiled down:
(§1)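 Rats given single intravenous doses either as a bolus over 5 or 30 seconds or as a timed infusion (minutes, per line). The highest dose tolerated without acute toxicity was recorded as MTD in mg/kg.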

Data set [3] in a line: Toxicity in Sprague-Dawley rat assessed as maximum tolerated dose administered as iv bolus injection for 30 sec. To be noted: in vivo. Type of data set: organism-based. The method, boiled down: as §1
Data set [4] is described as follows: Toxicity in Sprague-Dawley rat assessed as maximum tolerated dose administered via iv infusion for 5 mins. As to conditions: in vivo. The data set is classed as organism-based. In a few lines:
as §1

Data set [5] in a line: Toxicity in Sprague-Dawley rat assessed as maximum tolerated dose administered via iv infusion for 15 mins. The data set is classed as organism-based. As to conditions: in vivo. The method, boiled down:
as §1

A short description of data set [6]: Toxicity in Sprague-Dawley rat assessed as maximum tolerated dose administered via iv infusion for 30 mins. Type of data set: organism-based. To be noted: in vivo. In a few lines:
as §1

Data set [7] relates to Mycobacterium tuberculosis. Kind of data set: Antibacterial activity against Mycobacterium tuberculosis H37Rv by whole cell MIC assay. Type of data set: functional, organism-based.
A short description of data set [8]: Prodrug conversion in rat plasma assessed as 2-(5-chloropyridin-2-yl)-N-((2R,4R,4aS,5aR,6S,7S,8R,9S,9aR,10aS)-4a,7,9-trihydroxy-2-methyl-6,8-bis(methylamino)decahydro-2H-benzo[b]pyrano[2,3-e][1,4]dioxin-4-yl)acetamide formation by measuring half-life at 0.1 to 1 microg/ml. The data set is classed as ADME, cell-free. As to conditions: dose 0.1-1 µg/ml. In a few lines: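 Prodrug incubated in vitro in fresh rat plasma. Appearance of the parent drug was followed over time to give a conversion half-life.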

The nature of data set [9]: Stability of compound in plasmaLyte A and milli-Q water mixture measured for >=6 hrs at room temperature by LC-MS/MS analysis. The data set is classed as physicochemical. As to conditions: buffer. In a few lines: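 Prodrug held in dosing vehicle alone at room temperature for at least 6 hours, with compound integrity monitored over time.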
Data set [10] can be described thus: Prodrug conversion in male Sprague-Dawley rat assessed as AUC of 2-(5-chloropyridin-2-yl)-N-((2R,4R,4aS,5aR,6S,7S,8R,9S,9aR,10aS)-4a,7,9-trihydroxy-2-methyl-6,8-bis(methylamino)decahydro-2H-benzo[b]pyrano[2,3-e][1,4]dioxin-4-yl)acetamide at 10 mg/kg, iv administered as bolus injection and measured after 48 hrs by LC-MS/MS analysis. The data set is classed as ADME, organism-based. As to conditions: in vivo. In a few lines: (§2)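 Rats dosed once by 10 mg/kg i.v. bolus with either the parent spectinamide or the phosphate prodrug at an equivalent molar amount. Plasma parent-drug concentration-time profiles gave AUC, Cmax, clearance, Vss and terminal half-life, reported as mean ± spread.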

The nature of data set [11]: Prodrug conversion in male Sprague-Dawley rat assessed as Cmax of 2-(5-chloropyridin-2-yl)-N-((2R,4R,4aS,5aR,6S,7S,8R,9S,9aR,10aS)-4a,7,9-trihydroxy-2-methyl-6,8-bis(methylamino)decahydro-2H-benzo[b]pyrano[2,3-e][1,4]dioxin-4-yl)acetamide at 10 mg/kg, iv administered as bolus injection and measured after 48 hrs by LC-MS/MS analysis. Type of data set: ADME, organism-based. As to conditions: in vivo. The method, boiled down: as §2

A short description of data set [12]: Prodrug conversion in male Sprague-Dawley rat assessed as clearance of 2-(5-chloropyridin-2-yl)-N-((2R,4R,4aS,5aR,6S,7S,8R,9S,9aR,10aS)-4a,7,9-trihydroxy-2-methyl-6,8-bis(methylamino)decahydro-2H-benzo[b]pyrano[2,3-e][1,4]dioxin-4-yl)acetamide at 10 mg/kg, iv administered as bolus injection and measured after 48 hrs by LC-MS/MS analysis. The data set is classed as ADME, organism-based. To be noted: in vivo. The method, boiled down:
as §2

Data set [13] is described as follows: Prodrug conversion in male Sprague-Dawley rat assessed as volume of distribution at steady state of 2-(5-chloropyridin-2-yl)-N-((2R,4R,4aS,5aR,6S,7S,8R,9S,9aR,10aS)-4a,7,9-trihydroxy-2-methyl-6,8-bis(methylamino)decahydro-2H-benzo[b]pyrano[2,3-e][1,4]dioxin-4-yl)acetamide at 10 mg/kg, iv administered as bolus injection and measured after 48 hrs by LC-MS/MS analysis. The data set is classed as ADME, organism-based. To be noted: in vivo. The method, boiled down: as §2

A short description of data set [14]: Prodrug conversion in male Sprague-Dawley rat assessed as half-life of 2-(5-chloropyridin-2-yl)-N-((2R,4R,4aS,5aR,6S,7S,8R,9S,9aR,10aS)-4a,7,9-trihydroxy-2-methyl-6,8-bis(methylamino)decahydro-2H-benzo[b]pyrano[2,3-e][1,4]dioxin-4-yl)acetamide at 10 mg/kg, iv administered as bolus injection and measured after 48 hrs by LC-MS/MS analysis. The data set is classed as ADME, organism-based. To be noted: in vivo. In a few lines: as §2

Data set [15] in a line: AUC in male Sprague-Dawley rat at 10 mg/kg, iv administered as bolus injection and measured after 48 hrs by LC-MS/MS analysis. The data set is classed as ADME, organism-based. To be noted: in vivo. The method, boiled down: as §2
A short description of data set [16]: Cmax in male Sprague-Dawley rat at 10 mg/kg, iv administered as bolus injection and measured after 48 hrs by LC-MS/MS analysis. The data set is classed as ADME, organism-based. To be noted: in vivo. The method, boiled down:
as §2

A short description of data set [17]: Clearance in male Sprague-Dawley rat at 10 mg/kg, iv administered as bolus injection and measured after 48 hrs by LC-MS/MS analysis. Type of data set: ADME, organism-based. As to conditions: in vivo. In a few lines:
as §2

Data set [18] in a line: Volume of distribution at steady state in male Sprague-Dawley rat at 10 mg/kg, iv administered as bolus injection and measured after 48 hrs by LC-MS/MS analysis. The data set is classed as ADME, organism-based. To be noted: in vivo, read-out: Vdss. The method, boiled down:
as §2

Data set [19] in a line: Half life in male Sprague-Dawley rat at 10 mg/kg, iv administered as bolus injection and measured after 48 hrs by LC-MS/MS analysis. Type of data set: ADME, organism-based. As to conditions: in vivo. In a few lines:
as §2

For `CN[C@@H]1[C@H](O)[C@H](NC)[C@H]2O[C@@]3(O)C(=O)C[C@@H](C)O[C@H]3O[C@@H]2[C@H]1O` [SPECTINOMYCIN], in data set [1], the IC50 was 1.08 µM.

Consider `CN[C@@H]1[C@H](O)[C@H](NC)[C@H]2O[C@]3(O)[C@H](O[C@@H]2[C@H]1O)O[C@H](C)C[C@H]3NC(=O)Cc1ccc(Cl)cn1`, for which the maximal tolerated dose (MTD) at 5 s in data set [2] stood at 75 mg/kg. Further, the MTD at 0.5 min in data set [3] is 100 mg/kg. Moreover, in data set [4], the MTD at 5 min was 100 mg/kg. The MTD at 0.25 h in data set [5] worked out at 150 mg/kg. The MTD at 0.5 h in data set [6] turned out to be 300 mg/kg.

For the compound `CN[C@@H]1[C@H](O)[C@H](NC)[C@H]2O[C@]3(O)[C@H](O[C@@H]2[C@H]1O)O[C@H](C)C[C@H]3NC(=O)Cc1ccc(OP(=O)(O)O)cn1`, the maximum tolerated dose (MTD) at 5 s in [2] is greater than 500 mg/kg. In addition, the outcome in data set [7] was inactive. Also, the IC50 in data set [1] was 12.2 µM. Further, the t1/2 in [8] came out at 19 min; in [14] it was 23.4 min. In addition, the Stability result in data set [9] is on record as “Stable”. Further, the AUC in [10] worked out at 18500 ng·h/mL. Also, the Cmax in [11] was 38900 ng/mL. Also, the CL in data set [12] came out at 9.1 mL/min/kg. Besides, the Vdss in [13] is 0.322 L/kg.

Take `CN[C@@H]1[C@H](O)[C@H](NC)[C@H]2O[C@]3(O)[C@H](O[C@@H]2[C@H]1O)O[C@H](C)C[C@H]3NC(=O)Cc1ccc(O)cn1`: in [2], the MTD at 5 s came to 200 mg/kg. Also, the MTD at 0.5 min in data set [3] came to 200 mg/kg. Further, the MTD at 5 min in data set [4] turned out to be 350 mg/kg. In data set [5], the MTD at 0.25 h is greater than 500 mg/kg. The compound further gave an IC50 in data set [1] of 1.79 µM. In data set [15], this compound yielded an AUC at 48 h of 22000 ng·h/mL. In data set [16], the Cmax turned out to be 47000 ng/mL. Also, the clearance in [17] was 7.72 mL/min/kg. In addition, the Vd in data set [18] turned out to be 0.494 L/kg. Further, the half-life in data set [19] is 23.5 min.

The term IC50 denotes the concentration needed to halve the response being measured. Low values mean greater potency in that assay, high ones weaker potency in that assay. Broadly, the MTD is the largest dose that counted as tolerated. One may read the AUC as concentration integrated over time. As a reminder, the Cmax is the highest concentration seen after dosing. The term Vdss denotes the apparent volume that relates the amount in the body to the concentration in plasma or blood. As a reminder, the clearance is the volume of plasma or blood freed of the substance per unit of time. By half-life is commonly meant how long it takes for the measured level to halve. Read a low half-life as rapid decline.
